Article PMC7821153 (Chemical Biology & Drug Design, 2020)

Key:
Format in all cases: cell-based
[1] = tested on: HIV-1 NNRTI-resistant mutant Y181C; test: Single-round infectivity assay, Y181C; settings: Human immunodeficiency virus 1, read-out: EC50 Y181C
How it was run: (§1)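 Single-round infection with the HIV-1-based vector pNLNgoMIVR-ΔENV.LUC (Env-deleted, luciferase-carrying) bearing the indicated RT mutation(s), used to derive EC50. The mutant vectors are previously described constructs.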

[2] = tested on: HIV-1 NNRTI-resistant mutant K103N; test: Single-round infectivity assay, K103N; settings: Human immunodeficiency virus 1, read-out: EC50 K103N
How it was run: as §1

[3] = tested on: HIV-1 NNRTI-resistant mutant E138K; test: Single-round infectivity assay, E138K; settings: Human immunodeficiency virus 1, read-out: EC50 E138K
How it was run: as §1

[4] = Cellular cytotoxicity, ATP-dependent luminescence assay
How it was run: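 Cytotoxicity measured by ATP-dependent luminescence, with CC50 derived. Values are from three independent experiments (n = 3), and standard deviations are reported.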

WT HIV-1 = test: Single-round infectivity assay, WT RT vector; settings: for EC50: Human immunodeficiency virus 1, read-out: EC50 WT; for TI (therapeutic index): calculated from CC50 and WT EC50
How it was run: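 Single-round infection with an HIV-1-based vector (pNLNgoMIVR-ΔENV.LUC, Env-deleted, luciferase-carrying) with wild-type RT, used to derive EC50. Therapeutic index is calculated from CC50 (ATP-dependent luminescence assay) and wild-type EC50. Three independent experiments (n = 3), with standard deviations.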

[5] = tested on: HIV-1 NNRTI-resistant mutant K103N/Y181C; test: Single-round infectivity assay, K103N/Y181C; settings: Human immunodeficiency virus 1, read-out: EC50 K103N/Y181C
How it was run: as §1

[6] = tested on: HIV-1 NNRTI-resistant mutant H221Y; test: Single-round infectivity assay, H221Y; settings: Human immunodeficiency virus 1, read-out: EC50 H221Y
How it was run: as §1

[7] = tested on: HIV-1 NNRTI-resistant mutant L100I; test: Single-round infectivity assay, L100I; settings: Human immunodeficiency virus 1, read-out: EC50 L100I
How it was run: as §1

[8] = tested on: HIV-1 NNRTI-resistant mutant Y188L; test: Single-round infectivity assay, Y188L; settings: Human immunodeficiency virus 1, read-out: EC50 Y188L
How it was run: as §1

[9] = tested on: HIV-1 RT-resistant mutant K101E; test: Single-round infectivity assay, K101E; settings: Human immunodeficiency virus 1, read-out: EC50 K101E
How it was run: as §1

[10] = tested on: HIV-1 NNRTI-resistant mutant V106A/G190A/F227L; test: Single-round infectivity assay, V106A/G190A/F227L; settings: Human immunodeficiency virus 1, read-out: EC50 V106A/G190A/F227L
How it was run: as §1

[11] = tested on: HIV-1 NNRTI-resistant mutant K103N/P225H; test: Single-round infectivity assay, K103N/P225H; settings: Human immunodeficiency virus 1, read-out: EC50 K103N/P225H
How it was run: as §1

[12] = tested on: HIV-1 NNRTI-resistant mutant M230L; test: Single-round infectivity assay, M230L; settings: Human immunodeficiency virus 1, read-out: EC50 M230L
How it was run: as §1

[13] = tested on: HIV-1 NNRTI-resistant mutant L100I/K103N; test: Single-round infectivity assay, L100I/K103N; settings: Human immunodeficiency virus 1, read-out: EC50 L100I/K103N
How it was run: as §1

[14] = tested on: HIV-1 RT-resistant mutant D67E; test: Single-round infectivity assay, D67E; settings: read-out: EC50 D67E; single-round infection, n = 3
How it was run: as §1

[15] = tested on: HIV-1 NNRTI-resistant mutant G190S; test: Single-round infectivity assay, G190S; settings: read-out: EC50 G190S; single-round infection, n = 3
How it was run: as §1

[16] = tested on: HIV-1 DOR-resistant mutant V106A/F227L/L234I; test: Single-round infectivity assay, V106A/F227L/L234I; settings: read-out: EC50 V106A/F227L/L234I; single-round infection, n = 3
How it was run: as §1

[17] = tested on: HIV-1 DOR-resistant mutant L234I; test: Single-round infectivity assay, L234I; settings: read-out: EC50 L234I; single-round infection, n = 3
How it was run: as §1

[18] = tested on: HIV-1 RT-resistant mutant K101E/M184I; test: Single-round infectivity assay, K101E/M184I; settings: read-out: EC50 K101E/M184I; single-round infection, n = 3
How it was run: as §1

[19] = tested on: HIV-1 NNRTI-resistant mutant P236L; test: Single-round infectivity assay, P236L; settings: read-out: EC50 P236L; single-round infection, n = 3
How it was run: as §1

[20] = tested on: HIV-1 RT-resistant mutant K101E/M184V; test: Single-round infectivity assay, K101E/M184V; settings: read-out: EC50 K101E/M184V; single-round infection, n = 3
How it was run: as §1

[21] = tested on: HIV-1 NNRTI-resistant mutant G190A; test: Single-round infectivity assay, G190A; settings: read-out: EC50 G190A; single-round infection, n = 3
How it was run: as §1

[22] = tested on: HIV-1 DOR-resistant mutant V106A/F227L; test: Single-round infectivity assay, V106A/F227L; settings: read-out: EC50 V106A/F227L; single-round infection, n = 3
How it was run: as §1

Compound	EC50 [1]	EC50 [2]	EC50 [3]	CC50 [4]	EC50 (WT HIV-1)	TI (therapeutic index) (WT HIV-1)	EC50 [5]	EC50 [6]	EC50 [7]	EC50 [8]	EC50 [9]	EC50 [10]	EC50 [11]	EC50 [12]	EC50 [13]	further results
Cc1cc(/C=C/C#N)cc(C)c1Nc1nc(Nc2ccc3cc(/C=C/C#N)ccc3c2)ncc1N [Compound 8, (E)‐3‐(4‐((5‐amino‐2‐((6‐((E)‐2‐cyanovinyl)naphthalen‐2‐yl)amino)pyrimidin‐4‐yl)amino)‐3,5‐dimethylphenyl)acrylonitrile]	264 ± 15.9 nM	121 ± 9.7 nM	534 ± 27.1 nM	10800 ± 700 nM	6.8 ± 0.6 nM	1,588	1990 nM	18.7 ± 2.5 nM	242 ± 35.4 nM	3070 nM	–	–	–	–	–	–
Cc1cc(/C=C/C#N)cc(C)c1-n1cnc2cnc(Nc3ccc4cc(/C=C/C#N)ccc4c3)nc21 [Compound 11, (E)‐3‐(6‐((9‐(4‐((E)‐2‐cyanovinyl)‐2,6‐dimethylphenyl)‐9H‐purin‐2‐yl)amino)naphthalen‐2‐yl)acrylonitrile]	> 5000 nM	232 ± 22.3 nM	> 5000 nM	17100 ± 800 nM	10.2 ± 1.9 nM	1,676	> 5000 nM	17.1 ± 2.1 nM	78 ± 11.7 nM	> 5000 nM	–	–	–	–	–	–
O=C1Nc2ccc(Cl)cc2[C@@](C#CC2CC2)(C(F)(F)F)O1 [EFV, efavirenz, reference compound]	1.6 ± 0.1 nM	35.8 ± 9.1 nM	2.5 ± 0.4 nM	36400 ± 1600 nM	0.9 ± 0.1 nM	>25,000	36 ± 8.4 nM	2.2 ± 0.4 nM	5.4 ± 0.9 nM	76.8 ± 6.5 nM	11 ± 1.2 nM	185 ± 19.8 nM	50.4 ± 3.1 nM	14.3 ± 2 nM	488 ± 50 nM	–
Cc1cc(/C=C/C#N)cc(C)c1-n1cnc2cnc(Nc3ccc(/C=C/C#N)cc3)nc21 [Compound 13, (E)‐3‐(4‐((9‐(4‐((E)‐2‐cyanovinyl)‐2,6‐dimethylphenyl)‐9H‐purin‐2‐yl)amino)phenyl)acrylonitrile]	92.4 ± 10 nM	9.3 ± 0.7 nM	29.1 ± 1.9 nM	> 250000 nM	1.4 ± 0.2 nM	>25,000	323 ± 56.7 nM	2.6 ± 0.7 nM	28.6 ± 7.6 nM	208 ± 12 nM	9.7 ± 1.2 nM	4.7 ± 0.9 nM	29.1 ± 1.6 nM	60 ± 0.9 nM	252 ± 21.9 nM	EC50 [14]: 9.5 ± 1.8 nM; EC50 [15]: 1.2 ± 0.3 nM; EC50 [16]: 5.4 ± 1.1 nM; EC50 [17]: 1.8 ± 0.4 nM; EC50 [18]: 7 ± 0.6 nM; EC50 [19]: 1.1 ± 0.05 nM; EC50 [20]: 3.9 ± 0.6 nM
Cn1c(Cn2ccc(C(F)(F)F)c(Oc3cc(Cl)cc(C#N)c3)c2=O)n[nH]c1=O [DOR, doravirine, reference compound]	2 ± 0.2 nM	4.5 ± 2.8 nM	13.9 ± 2.4 nM	–	–	>25,000	11.3 ± 5.9 nM	4.6 ± 1.8 nM	1.1 ± 0.2 nM	> 100 nM	0.4 ± 0.04 nM	> 100 nM	25.3 ± 4.5 nM	51.1 ± 6.5 nM	2 ± 0.8 nM	–
Cc1cc(/C=C/C#N)cc(C)c1Nc1ncc2ncn(-c3c(C)cc(/C=C/C#N)cc3C)c2n1 [Compound 9, (E)‐3‐(4‐((9‐(4‐((E)‐2‐cyanovinyl)‐2,6‐dimethylphenyl)‐9H‐purin‐2‐yl)amino)‐3,5‐dimethylphenyl)acrylonitrile]	> 5000 nM	48 ± 4.2 nM	150 ± 6.9 nM	192000 ± 11000 nM	10.4 ± 0.6 nM	18,423	> 5000 nM	19.4 ± 2.2 nM	156 ± 30.6 nM	> 5000 nM	–	–	–	–	–	–
Cc1cc(/C=C/C#N)cc(C)c1Nc1nc(Nc2ccc3cc(C#N)ccc3c2)ncc1N [Compound 7, (E)‐6‐((5‐amino‐4‐((4‐(2‐cyanovinyl)‐2,6‐dimethylphenyl)amino)pyrimidin‐2‐yl)amino)‐2‐naphthonitrile]	15.6 ± 2 nM	4 ± 0.8 nM	27.6 ± 2.4 nM	23000 ± 2300 nM	2.3 ± 0.3 nM	10,000	156 ± 12.7 nM	2.8 ± 0.2 nM	4.5 ± 0.4 nM	152 ± 21.3 nM	9.9 ± 2 nM	5.2 ± 1 nM	25.3 ± 3 nM	21.4 ± 4.2 nM	265 ± 5.9 nM	EC50 [14]: 9.7 ± 1.2 nM; EC50 [21]: 1.4 ± 0.1 nM; EC50 [16]: 3.5 ± 0.2 nM; EC50 [18]: 9.4 ± 0.4 nM; EC50 [19]: 1.2 ± 0.3 nM; EC50 [20]: 3 ± 0.3 nM
Cc1cc(/C=C/C#N)cc(C)c1Nc1ccnc(Nc2ccc(C#N)cc2)n1 [RPV, rilpivirine, reference compound]	1.4 ± 0.4 nM	1 ± 0.2 nM	1 ± 0.1 nM	–	–	>25,000	3.5 ± 0.3 nM	1.3 ± 0.1 nM	0.1 ± 0.03 nM	2.3 ± 0.2 nM	2.6 ± 1.6 nM	0.5 ± 0.02 nM	0.6 ± 0.2 nM	1.7 nM	2.3 ± 0.2 nM	EC50 [22]: 0.8 ± 0.1 nM
Cc1cc(/C=C/C#N)cc(C)c1Nc1ncc(N)c(Nc2c(C)cc(/C=C/C#N)cc2C)n1 [Compound 6, (2E,2′E)‐3,3′‐(((5‐aminopyrimidine‐2,4‐diyl)bis(azanediyl))bis(3,5‐dimethyl‐4,1‐phenylene))diacrylonitrile]	2760 ± 580 nM	75.5 ± 5.6 nM	1070 ± 60 nM	44900 ± 600 nM	27.2 ± 3.3 nM	1,651	> 5000 nM	79.2 ± 6.4 nM	3640 nM	> 5000 nM	–	–	–	–	–	–
